Activity data for one molecule are collected here from ChEMBL document CHEMBL4311987, “Discovery of novel allosteric site and covalent inhibitors of FBPase with potent hypoglycemic effects” (Eur J Med Chem, 2019).

For this data set, the system named is Hepatocyte. Put plainly: Cytotoxicity against C57BLKS rat Primary hepatocytes assessed as cell viability by measuring cellular protein level at 25 to 100 uM in presence of insulin and glucose by bicinchoninic acid method. The class given is cell-based. In short, it runs like this:
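Primary hepatocytes isolated from rat, cultured overnight in DMEM with 10% FBS, then exposed to compounds. Cellular protein per group measured by bicinchoninic acid (BCA) method as a viability control. The same protein values serve to normalize glucose, TG and TC contents. Pathological stimulation where applicable: 1 µM dexamethasone plus 200 µM cAMP, or 25 mM glucose plus 500 nM insulin for 24 h. Means ± SEM, four independent experiments.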

As for `CCOC(=O)C(C)(C)Oc1ccc(F)c(/C=C/[N+](=O)[O-])c1`, the Activity result is recorded as “Non-Toxic”.
